Source: ChEMBL document CHEMBL1139010, “Synthesis and SAR studies of 2-oxoquinoline derivatives as CB2 receptor inverse agonists” (J Med Chem, 2006)

Key:
[1] = molecular target: T1, Cannabinoid receptor 2 (Homo sapiens, UniProt P34972); experiment: Inhibition of [35S]GTP-gamma-S binding to human CB2 receptor expressed in CHO cells relative to SR-144528; assay type: functional, cell-based
Method in brief: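 Membranes from CHO cells stably expressing hCB2 (Bmax 20.4 pmol/mg; cultured with 100 µg/mL G-418). Each incubation held 5 µg protein in 55 mM Tris-HCl pH 7.4 with 1.1 mM EDTA, 100 mM NaCl, 5 mM MgCl₂, 0.5% BSA, 11 µM GDP and about 150 pM [³⁵S]GTPγS. Ligands were added in 1% ethanol or 0.5% DMSO (final). Inhibition of basal binding was expressed against 1 µM SR144528 (Imax). At least three experiments were run in duplicate, reported as mean and SEM.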

[2] = molecular target: Cannabinoid receptor 1 (Rattus norvegicus) (UniProt P20272); experiment: […] activity at HU210-induced CB1 receptor in rat cerebellar membrane at 1 uM; assay type: functional, cell membranes; conditions: Cerebellum
Sequence of Cannabinoid receptor 1 (Rattus norvegicus) (P20272 whole entry): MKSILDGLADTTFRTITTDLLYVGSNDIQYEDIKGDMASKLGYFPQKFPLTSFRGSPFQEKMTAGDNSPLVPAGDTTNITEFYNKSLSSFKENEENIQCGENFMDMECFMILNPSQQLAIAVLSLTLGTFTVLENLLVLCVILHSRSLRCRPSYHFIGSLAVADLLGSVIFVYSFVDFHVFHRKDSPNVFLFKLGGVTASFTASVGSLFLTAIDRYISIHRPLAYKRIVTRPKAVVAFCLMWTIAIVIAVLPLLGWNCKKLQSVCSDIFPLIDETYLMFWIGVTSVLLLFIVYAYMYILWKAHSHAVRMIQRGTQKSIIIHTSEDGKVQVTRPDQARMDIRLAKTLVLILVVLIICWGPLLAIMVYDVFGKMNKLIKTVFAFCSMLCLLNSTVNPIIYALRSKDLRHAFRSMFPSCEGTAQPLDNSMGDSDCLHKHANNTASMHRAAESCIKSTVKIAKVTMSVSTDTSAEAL
Method in brief: (§1)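 [³⁵S]GTPγS binding in rat cerebellar membranes, measuring block of the CB1 response to 10 nM HU-210 by ligand at 1 µM and 10 µM. Ligand alone was also tested at 10 µM for agonism. Values are means of at least three independent experiments run in duplicate, with SEM as the variability.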

[3] = molecular target: Cannabinoid receptor 1 (Rattus norvegicus) (UniProt P20272); experiment: […] activity at HU210-induced CB1 receptor in rat cerebellar membrane at 10 uM; assay type: functional, cell membranes; conditions: Cerebellum; method in brief: as §1
[4] = molecular target: T1, Cannabinoid receptor 2; experiment: Inhibition of [35S]GTP-gamma-S binding to human CB2 receptor expressed in CHO cells; assay type: functional, cell-based

T1 sequence (P34972 whole entry): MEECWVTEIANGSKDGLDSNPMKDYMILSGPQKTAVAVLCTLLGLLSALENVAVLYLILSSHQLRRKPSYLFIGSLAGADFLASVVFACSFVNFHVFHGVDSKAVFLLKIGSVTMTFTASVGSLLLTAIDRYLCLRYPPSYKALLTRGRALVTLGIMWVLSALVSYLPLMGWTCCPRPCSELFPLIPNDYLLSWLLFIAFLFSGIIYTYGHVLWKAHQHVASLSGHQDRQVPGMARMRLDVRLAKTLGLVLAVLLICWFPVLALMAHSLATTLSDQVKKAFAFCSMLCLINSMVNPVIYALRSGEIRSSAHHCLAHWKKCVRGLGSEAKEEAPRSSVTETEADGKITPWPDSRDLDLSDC

| Compound | Imax [1] | Activity [2] | Activity [3] | IC50 [4] |
| --- | --- | --- | --- | --- |
| CCCCCOc1c(OC)ccc2cc(C(=O)NCc3ccc(O)c(O)c3)c(O)nc12 | 124% | 93% | 85% |  |
| CCCCCOc1c(OC)ccc2cc(C(=O)NCCCc3ccccc3)c(=O)[nH]c12 | 82% | 98% | 59% | 0.794 nM |
| CCCCCOc1c(OC)ccc2cc(C(=O)NCCc3ccccc3)c(=O)[nH]c12 | 76% | 87% | 61% | 0.631 nM |
| CCCCCOc1c(OC)ccc2cc(C(=O)NCCc3ccc(N)cc3)c(=O)[nH]c12 |  |  |  | 3.16 nM |
| CCCCCOc1c(OC)ccc2cc(C(=O)NCCc3ccc(Cl)cc3)c(=O)[nH]c12 | 104% | 95% | 64% | 5.01 nM |
| CCCCCOc1c(OC)ccc2cc(C(=O)NCCc3ccc(N)cc3)c(O)nc12 | 97% | 91% | 74% |  |
| CCCCCOc1c(OC)ccc2cc(C(=O)NCc3ccc4c(c3)OCO4)c(=O)[nH]c12 | 80% | 94% | 78% |  |
| CCCCCOc1c(OC)ccc2cc(C(=O)Nc3ccccc3N)c(=O)[nH]c12 |  |  |  | 12.6 nM |
| CCCCCOc1c(OC)ccc2cc(C(=O)Nc3ccccc3N)c(O)nc12 | 82% | 87% | 82% |  |
| CCCCCOc1c(OC)ccc2cc(C(=O)NCCc3ccc([N+](=O)[O-])cc3)c(O)nc12 | 61% | 87% | 65% |  |
| CCCCCOc1c(OC)ccc2cc(NC(=O)Cc3ccc4c(c3)OCO4)c(O)nc12 | 60% | 93% | 75% |  |
| CCCCCOc1c(OC)ccc2cc(C(=O)NCCc3c[nH]c4ccccc34)c(O)nc12 | 79% | 94% | 72% | 25.1 nM |
| CCCCCOc1c(OC)ccc2cc(C(=O)NCc3ccc(O)c(O)c3)c(=O)[nH]c12 |  |  |  | 3980 nM |
| CCCCCOc1c(OC)ccc2cc(C(=O)NCCc3ccc([N+](=O)[O-])cc3)c(=O)[nH]c12 |  |  |  | 100 nM |
| CCCCCOc1c(OC)ccc2cc(C(=O)NCCc3ccc(O)cc3)c(O)nc12 | 90% | 92% | 68% |  |
| Cc1ccc(Cn2nc(C(=O)NC3C4(C)CCC(C4)C3(C)C)cc2-c2ccc(Cl)c(C)c2)cc1 (centres undefined) | 100% | 77% | 53% |  |
| CCCCCOc1c(OC)ccc2cc(C(=O)NCc3ccccc3)c(O)nc12 | 75% | 94% | 79% | 63.1 nM |
| CCCCCOc1c(OC)ccc2cc(C(=O)NCCc3ccc(O)c(O)c3)c(O)nc12 | 93% | 93% | 63% | 398 nM |
| CCCCCOc1c(OC)ccc2cc(C(=O)NCCc3ccc(O)cc3)c(=O)[nH]c12 |  |  |  | 10 nM |
| CCCCCOc1c(OC)ccc2cc(NC(=O)Cc3ccc4c(c3)OCO4)c(=O)[nH]c12 |  |  |  | 20 nM |
